The record followed here is ChEMBL document CHEMBL5120741, “Small molecule-mediated induction of endoplasmic reticulum stress in cancer cells” (RSC Med Chem, 2021).

The subject of series [1] is HeLa. The series is described as follows: Induction of ERstress in human HeLa cells assessed as increase in lipid level measured after 24 hrs by Oil-red-O staining analysis. It counts as functional, cell-based. The method, boiled down:
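Lipid content: HeLa cells exposed 24 h, stained with Oil Red O plus DAPI for nuclei, viewed by confocal microscopy against untreated control.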

The subject of series [2] is HeLa. Kind of series: Cytotoxicity against human HeLa cells assessed as cell viability after 24 hrs by MTT assay. It counts as functional, cell-based. The essentials: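 HeLa cells from NCCS incubated 24 h with compound across a concentration range (single-point screen at 30 μM); viability read by MTT assay; IC50 from dose-response; significance by two-way ANOVA.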
(In general: Tetrazolium dyes change colour on reduction, which living cells bring about.)

Series [3] concerns HeLa. Kind of series: Induction of autophagy in human HeLa cells assessed as increase in LC3B level measured after 24 hrs by confocal microscopic analysis relative to control. It counts as functional. The essentials:
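HeLa cells treated 24 h, fixed in paraformaldehyde, permeabilized with 0.1% Tween-20 buffer, anti-LC3B primary 4 h, Alexa Fluor 488 secondary, DAPI nuclei; confocal imaging, green signal as fold over control.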

The test system of series [4] is HeLa. The series is described as follows: Cytotoxicity against human HeLa cells assessed as cell killing at 30 uM after 24 hrs by MTT assay.
Series [5] has as its system HeLa. Kind of series: Induction of autophagy in human HeLa cells assessed as increase in LC3-I/LC3-II ratio level measured after 24 hrs by Western blot analysis relative to control. It counts as functional. The method, boiled down:
(§1)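 HeLa cells (NCCS) exposed to compound for 24 h, then lysed; cellular proteins resolved by gel electrophoresis and immunoblotted for LC3-I, LC3-II and Beclin. Band levels expressed as fold change versus untreated control cells. The LC3-I/LC3-II ratio is taken from the same blots and also expressed as fold over control.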
For orientation: A western blot detects proteins with antibodies after separation by electrophoresis.

Series [6] is described as follows: Induction of ERstress in human HeLa cells assessed as increase in PERK expression level measured after 24 hrs by Western blot analysis relative to control. It counts as functional. The essentials:
(§2)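 HeLa cells treated 24 h, lysed, proteins separated by gel electrophoresis and immunoblotted for BiP, CHOP, IRE1α, PERK or caspase-12; expression given as fold change over untreated control.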

The subject of series [7] is HeLa. The series is described as follows: Induction of autophagy in human HeLa cells assessed as increase in LC3-II level measured after 24 hrs by Western blot analysis relative to control. It counts as functional. The method, boiled down:
as §1

Series [8] is described as follows: Induction of ERstress in human HeLa cells assessed as increase in caspase-12 expression level measured after 24 hrs by Western blot analysis relative to control. It counts as functional. The method, boiled down: as §2
Series [9] concerns HeLa. The series is described as follows: Induction of apoptosis in human HeLa cells assessed as increase in late apoptotic cells level measured after 24 hrs by annexin-V-PI staining based flow cytometry (reference value: 0.08%). It counts as functional. The essentials: (§3)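 Apoptosis by flow cytometry: HeLa cells treated 24 h alone or with 50 μM chloroquine, stained with Annexin V-FITC and propidium iodide; early and late apoptotic fractions reported as % cells.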
(In flow cytometry, cells or beads pass a laser one at a time.)

Series [10] deals with HeLa. The series is described as follows: Induction of autophagy in human HeLa cells assessed as increase in beclin level measured after 24 hrs by confocal microscopic analysis relative to control. It counts as functional. The essentials:
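Immunofluorescence: HeLa cells treated 24 h, anti-Beclin primary then Alexa Fluor 594 secondary, DAPI counterstain; confocal microscopy, red signal as fold versus untreated control.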

In series [11] the test system is HeLa. Kind of series: Induction of apoptosis in human HeLa cells assessed as increase in early apoptotic cells level measured after 24 hrs by annexin-V-PI staining based flow cytometry (reference value: 1.26%). It counts as functional. The method, boiled down:
as §3

Series [12] can be described thus: Drug uptake in endoplasmic reticulum of human HeLa cells at 5 uM measured after 3 and 6 hrs by ER-tarcker dye based laser confocal microscopy. It counts as ADME, subcellular. The method, boiled down:
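HeLa cells given 5 μM compound (intrinsically green fluorescent) for 3 h and 6 h, ER counterstained with ER-Tracker Red, imaged by confocal laser scanning microscopy; colocalization quantified as Pearson's and Mander's coefficients.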

Series [13] relates to HeLa. The series is described as follows: Induction of autophagy in human HeLa cells assessed as increase in LC3-1 level measured after 24 hrs by Western blot analysis relative to control. It counts as functional. The method, boiled down: as §1
Series [14] can be described thus: Induction of ERstress in human HeLa cells assessed as increase in CHOP expression level measured after 24 hrs by Western blot analysis relative to control. It counts as functional. The essentials: as §2
Series [15] in a line: Induction of ERstress in human HeLa cells assessed as increase in BiP expression level measured after 24 hrs by Western blot analysis relative to control. It counts as functional. The method, boiled down: as §2
Series [16] in a line: Induction of ERstress in human HeLa cells assessed as increase in IRE1-alpha expression level measured after 24 hrs by Western blot analysis relative to control. It counts as functional. The essentials:
as §2

Series [17] relates to HeLa. Kind of series: Induction of autophagy in human HeLa cells assessed as increase in beclin level measured after 24 hrs by Western blot analysis relative to control. It counts as functional. The essentials:
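Western blot: HeLa cells treated 24 h, lysed, proteins resolved by gel electrophoresis and probed for Beclin; fold change versus untreated cells.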

For series [18], the system named is HeLa. Kind of series: Induction of apoptosis in human HeLa cells assessed as increase in late apoptotic cells level measured after 24 hrs in presence of 50 uM of chloroquine by annexin-V-PI staining based flow cytometry (reference value: 0.08%). It counts as functional. The method, boiled down: as §3
For series [19], the system named is HeLa. The series is described as follows: Induction of apoptosis in human HeLa cells assessed as increase in early apoptotic cells level measured after 24 hrs in presence of 50 uM of chloroquine by annexin-V-PI staining based flow cytometry (reference value: 1.26%). It counts as functional. The essentials:
as §3

Series [20] in a line: Induction of ERstress in human HeLa cells assessed as increase in CHOP expression level measured after 24 hrs by confocal microscopic analysis relative to control. It counts as functional. The method, boiled down:
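After 24 h treatment, HeLa cells probed with anti-CHOP primary antibody (4 h), then Alexa Fluor 594 secondary; nuclei DAPI-stained; confocal imaging, red signal expressed as fold over untreated cells.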

Each structure is given as a SMILES string. Active and inactive are the calls of the source. No cut-off for these calls is given here.

Regarding `O=S(=O)(N/N=C/c1c[nH]c2cc(Br)ccc12)c1ccc(Br)cc1`, the outcome in the series with HeLa [1] and with HeLa [3] was Active. Moreover, the 50% inhibitory concentration (IC50) (as a rule, the concentration at which inhibition is half-maximal) in the series on HeLa [2] was determined as 16 µM. The cell killing at 30 µM in the series with HeLa [4] is more than 60%.

Turning to `COc1ccc(S(=O)(=O)N/N=C/c2c[nH]c3cc(Br)ccc23)cc1`, the IC50 in the series with HeLa [2] stood at 19 µM. The cell killing at 30 µM in the series with HeLa [4] was more than 60%.

In the case of `O=S(=O)(N/N=C/c1c[nH]c2cc(Br)ccc12)c1ccc(Cl)cc1`, in the series on HeLa [2], the concentration for half-maximal inhibition (IC50) came to 18 µM. Further, the cell killing at 30 µM in the series with HeLa [4] is more than 60%.

For the compound `CN(C)c1cccc2c(S(=O)(=O)N/N=C/c3c[nH]c4cc(Br)ccc34)cccc12`, the “fold change (FC)” value in the series with HeLa [5] worked out at 3.8; in series [6] it was 1.6; with HeLa [7], 10; in series [8], 1.4; in the series on HeLa [3], 5; with HeLa [10] it was 8. Besides, the “fold change (FC)” value is given as 2.6 in the series with HeLa [13]; 1.6 in series [14]; 1.6 in series [15]; 1.8 in series [16]; 2 with HeLa [17]; 1.7 in series [20]. Also, the outcome in the series with HeLa [1] was Active. Besides, the IC50 with HeLa [2] came out at 9 µM. For the same compound, the Activity in the series on HeLa [9] stood at 17.8%; in the series on HeLa [11] it was 64.6%; with HeLa [18], 62%; with HeLa [19] it was 28.6%. Also, in series [12], the Drug uptake entry is on record as “Active”. Besides, in the series with HeLa [4], the cell killing at 30 µM was more than 60%.
